These results are taken from ChEMBL document CHEMBL1124776, “Studies on hindered phenols and analogues. 2. 1,3-Benzoxathioles having SRS-A inhibiting activity” (J Med Chem, 1990).

In brackets after ≈: the same amount, converted by molar mass.

For experiment [1], the species on record is Rattus norvegicus. Nature of the experiment: LPO-lowering activity was estimated by the IC50 value of compound in rat liver microsomal lipid peroxidation. The class given is functional. In a few lines: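 Rat liver microsomes were reacted with compound plus cysteine (500 μM) and ferrous sulfate (5 μM), following the ferrous sulfate/cysteine method. Lipid peroxide was measured by the thiobarbituric acid method. IC50 (μg/mL) is the concentration giving 50% inhibition of lipid peroxide formation.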

The species entered for experiment [2] is Cavia porcellus. Nature of the experiment: Evaluated for inhibition of the formation and release of SRS-A in isolated guinea pig ileum. The class given is functional. In outline:
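Guinea pig (Hartley, male) lung slices from sensitized animals were preincubated with compound for 15 min, then challenged with albumin antigen. SRS-A formed and released was bioassayed by superfusion over isolated guinea pig ileum. IC50 (μM) came from a least-squares regression of percent inhibition against dose, with 95% confidence limits by Fieller's equation.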

Experiment [3] relates to superoxide radical (cell-free, no organism). Nature of the experiment: The concentration of compound required to inhibit generation of superoxide by 50 percent electrochemically.
Setting [4] is: Rattus norvegicus, Liver, read-out: IC50.

As usually defined, the IC50 is the concentration that gives 50% inhibition. Take `CCCCCCC1Oc2c(C)c(C)c(O)c(C)c2S1` (stereo unspecified): the IC50 in experiment [1] (setting [4]) was 0.1 µg/mL (≈ 0.357 µM); in experiment [2], above 35.6 µM. In addition, the Q1/2 in experiment [3] came to 1.6 mM.
Regarding `Cc1c(C)c2c(c(C)c1O)CCC(C)(C)O2` [APC-100], in experiment [1] (setting [4]), the IC50 is below 0.1 µg/mL. The Q1/2 in experiment [3] was 2.4 mM.
On to `CCCCC1Oc2c(C)c(C)c(O)c(C)c2S1` (stereo unspecified), for which the IC50 in experiment [1] (setting [4]) was below 0.1 µg/mL; in experiment [2], 11.9 µM. This molecule had a Q1/2 in experiment [3] of 1.6 mM.
Take `NC1=NN(c2cccc(C(F)(F)F)c2)CC1` [BW-755C]: in experiment [2], the IC50 worked out at 136 µM.
On to `CCCCCCCCCCCCCCCCCCCC1Oc2c(C)c(C)c(O)c(C)c2S1` (stereo unspecified), for which, in experiment [1] (setting [4]), the IC50 was above 1 µg/mL. This molecule also showed a Q1/2 in experiment [3] of 1.8 mM.
Consider `Cc1c(C)c2c(c(C)c1O)SC(c1ccccc1)O2` (stereo unspecified), for which the IC50 in experiment [1] (setting [4]) was below 0.1 µg/mL; in experiment [2] it was 6.6 µM. Further, in experiment [3], the Q1/2 amounted to 2.4 mM.
As for `Cc1c(C)c2c(c(C)c1O)CCC(C)(CO)O2` (stereo unspecified), the IC50 in experiment [1] (setting [4]) is 0.3 µg/mL (≈ 1.27 µM). The same molecule showed a Q1/2 in experiment [3] of 2 mM.
For `CC1Oc2cc(C(C)(C)C)c(O)cc2S1` (stereo unspecified), the IC50 in experiment [1] (setting [4]) is 0.1 µg/mL (≈ 0.446 µM); in experiment [2] it was 11.2 µM.
As to `CCCCCCCC1Oc2c(C)c(C)c(O)c(C)c2S1` (stereo unspecified), the IC50 was below 0.1 µg/mL in experiment [1] (setting [4]) and above 33.9 µM in experiment [2]. For the same molecule, the Q1/2 in experiment [3] is reported as 1.4 mM.
For `Cc1c(C)c2c(c(C)c1O)CCC(C)(C(=O)O)O2` (stereo unspecified) [TROLOX], in experiment [1] (setting [4]), the IC50 is above 1 µg/mL. Also, in experiment [3], the Q1/2 is given as 1.9 mM.
Turning to `Cc1c(C)c2c(c(C)c1O)SCO2`, the figures for the IC50 in experiment [1] (setting [4]) and in experiment [2] were below 0.1 µg/mL and 2.4 µM, respectively. This molecule also had a Q1/2 in experiment [3] of 1.3 mM.
For `Cc1c(C)c2c(c(C)c1O)SC(CCCO)O2` (stereo unspecified), the figures for the IC50 in experiment [1] (setting [4]) and in experiment [2] were 0.1 µg/mL (≈ 0.393 µM) and 1.5 µM, respectively. In experiment [3], the Q1/2 was 2.2 mM.
`Cc1c(C)c2c(c(C)c1O)SC(CCC(N)=O)O2` (stereo unspecified): the IC50 is 0.3 µg/mL (≈ 1.12 µM) in experiment [1] (setting [4]) and 3.1 µM in experiment [2]. In experiment [3], the Q1/2 was found to be 2.3 mM.
For the molecule `CCC1Oc2c(C)c(C)c(O)c(C)c2S1` (stereo unspecified), the IC50 is below 0.1 µg/mL in experiment [1] (setting [4]) and 4.5 µM in experiment [2]. Further, the Q1/2 in experiment [3] is given as 1.3 mM.
Molecule VITAMIN E [listing 1 of 2 here] displayed a Q1/2 in experiment [3] of 4.4 mM.
With `CC(C)(C)c1cc(/C=C2\CCOC2=O)cc(C(C)(C)C)c1O`, it took 147 µM to reach half-maximal inhibition in experiment [2] (IC50).
Take `CCCC1Oc2c(C)c(C)c(O)c(C)c2S1` (stereo unspecified): the IC50 is below 0.1 µg/mL in experiment [1] (setting [4]) and 3.8 µM in experiment [2]. The same molecule gave a Q1/2 in experiment [3] of 1.4 mM.
On to `Oc1ccc2c(c1)SCO2`, for which the values for the IC50 in experiment [1] (setting [4]) and in experiment [2] were above 1 µg/mL and above 64.8 µM, respectively. This molecule came in with a Q1/2 in experiment [3] of 6.2 mM.
As for VITAMIN E [listing 2 of 2 here], the IC50 in experiment [1] was above 1 µg/mL.
As for `Cc1cc(C(C)(C)C)c(O)c(C(C)(C)C)c1` [BUTYLATED HYDROXYTOLUENE], in experiment [3], the Q1/2 is recorded as 0.45 mM.
`Cc1c(C)c2c(c(C)c1O)SC(C)O2` (stereo unspecified): the IC50 in experiment [1] (setting [4]) was below 0.1 µg/mL; in experiment [2], 2.1 µM. The molecule further registered a Q1/2 in experiment [3] of 1.6 mM.
The matching figures for `Cc1c(C)c2c(c(C)c1O)SC(CCC(=O)O)O2` (stereo unspecified): above 1 µg/mL, above 37.2 µM and 1.8 mM.
